MsrA inhibitor = inhibits bovine methionine sulfoxide reductase A | purified bovine MsrA, absorbance read-out | inhibition, % at 15.5 µM | actives 0.75% (n = 360,000) | AID 651718; in the data active means inhibition above about 4.5%
bovine MsrA act = activators of bovine methionine sulfoxide reductase A | purified bovine MsrA, absorbance read-out | activation, % at 10.6 µM | actives 0.3% (n = 360,000); in the data active means activation above about 7.5%
PKA-R2B act = activates the human PKA-R2B holoenzyme complex. activation, % at 11.4 µM. actives 0.079% (n = 340,000). PKA-R2B holoenzyme dissociation, Cy5-IP20 fluorescence polarization; R2B truncated from residue 108, S112A mutant; 0% DMSO only, 100% 113 µM cGMP. P22694+P31323;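 active means activation above a cutoff set at the mean over all compounds plus 3 SD, cut at about 18% in these data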;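 further: higher means more holoenzyme dissociation and a rise in polarization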
Target sequence (P31323 whole entry, looked up, other chains not shown, the tested form may be a part): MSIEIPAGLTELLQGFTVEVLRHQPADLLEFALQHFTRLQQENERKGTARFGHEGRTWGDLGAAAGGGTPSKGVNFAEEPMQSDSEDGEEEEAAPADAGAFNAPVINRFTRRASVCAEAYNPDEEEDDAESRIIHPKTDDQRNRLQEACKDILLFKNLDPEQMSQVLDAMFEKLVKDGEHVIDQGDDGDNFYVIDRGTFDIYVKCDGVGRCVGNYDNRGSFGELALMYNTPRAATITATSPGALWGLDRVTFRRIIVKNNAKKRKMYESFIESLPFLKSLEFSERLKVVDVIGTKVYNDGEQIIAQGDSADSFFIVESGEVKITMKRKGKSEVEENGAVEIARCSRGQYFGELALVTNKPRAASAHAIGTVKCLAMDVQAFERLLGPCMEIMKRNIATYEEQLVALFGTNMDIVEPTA
IMP-1 inhibitor = inhibitors of Pseudomonas aeruginosa IMP-1 metallo-beta-lactamase | purified IMP-1, nitrocefin hydrolysis, epi-absorbance fluorescence | inhibition, % at 5.6 µM | actives 0.45% (n = 290,000);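 active means inhibition above the mean plus 3 SD of all compounds in the same screening run, cut at about 4.5% in these data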
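Test system: recombinant IMP-1 enzyme, purified / Medium: HEPES buffer pH 7.1 with ZnSO4 and Brij 35 / Doses: single dose, 5.6 µM / Times: 25 °C, 15 min preincubation, 25 min reaction / Detection: Epi-absorbance via hydrolysed-nitrocefin quenching of white-plate fluorescence, 480/530 nm, EDTA stop / Evaluation: percent inhibition from optical density relative to buffer-blank wells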
PKA-R1A activ = PKA-R1A complex activation; AID 504707; actives 0.083% (n = 340,000); P00514+P68181; activation, % at 11.4 µM; PKA-R1A dissociation, Cy5-IP20 fluorescence polarization; scaled: DMSO 0%, 113 µM cGMP 100%;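 active means percent activation above the mean of all tested compounds plus 3 SD, cut at about 19% in these data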;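 further: higher means more PKAc released from R1A so a rise in polarization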
VIM-2 inhibitor = inhibitors of Pseudomonas aeruginosa VIM-2 metallo-beta-lactamase | purified VIM-2, nitrocefin hydrolysis, epi-absorbance fluorescence | inhibition, % at 5.6 µM | actives 0.89% (n = 290,000);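 active means inhibition above the mean of all tested compounds plus 3 SD, cutoff set per screening run, cut at about 7.5% in these data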;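 further: red hydrolysis product quenches plate fluorescence so inhibitors raise well fluorescence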
Numbers stand for hits; . = inactive; / = no result shown. Rows were chosen to be rich in hits. Some 2.1% of all compounds tested hit in one or more screens of this group.

SMILES	MsrA inhibitor	bovine MsrA act	PKA-R2B act	IMP-1 inhibitor	PKA-R1A activ	VIM-2 inhibitor
CC1(c2nnnn2-c2ccc3c(c2)OCCO3)CCC(=O)N1Cc1cccc(C(F)(F)F)c1 (stereo unspecified)	.	.	/	/	/	/
CN1CCN(C(=O)c2cc3c(=O)n4ccccc4nc3s2)CC1	.	.	.	.	.	7.9
O=C(CCC(=O)N(CC(=O)NC1CCCC1)Cc1ccccc1)Nc1nccs1	.	.	.	.	.	.
CN(C)c1ncc(C2=C(Cl)C(=O)C(N3CCCC3)=C(Cl)C2=O)s1	.	.	.	5.2	.	.
CCOC(=O)C1=C(CC)Nc2ccccc2N/C1=N\S(=O)(=O)c1ccccc1OC	.	.	.	/	.	/
COc1ccc(S(=O)(=O)Nc2nc3c(s2)C(=O)CC(C)(C)C3)cc1	.	.	.	.	.	.
C=CCn1c(Cc2nc3ccccc3[nH]2)n[nH]c1=S	.	.	.	.	.	.
NC(=O)c1c(NC(=O)C2CC=CCC2C(=O)O)sc2c1CCCCC2 (stereo unspecified)	.	.	.	5.7	.	.
Cc1ccc(C(=O)Nc2ccc(N3CCN(S(C)(=O)=O)CC3)cc2)cc1C	.	.	/	.	/	.
Clc1ccc(C2=CSC3=NCCN23)cc1Cl	.	.	.	.	.	.
CCCn1c(-c2ccc(F)cc2)n[nH]c1=S	.	.	.	.	.	10
CC1CCC(NC(=O)CN(C)CC(=O)Nc2ccc(F)cc2)CC1 (stereo unspecified)	.	.	.	/	.	/
CCOP(=O)(O)c1ccccc1OCCOc1ccccc1P(=O)(O)OCC	.	.	.	.	.	.
Cc1c(OCC(=O)C(C)(C)C)ccc2c(-c3ccccc3)cc(=O)oc12	.	.	.	.	.	.
O=C(/C=C/c1ccco1)NC(=S)NNC(=O)c1ccco1	6.6	.	.	.	.	.
Cn1c(CC(=O)NNC(=O)c2cncc(Br)c2)nc2ccccc21	.	.	.	/	.	/
COc1ccc(OCCOc2ccc(S(=O)(=O)N3CCCC3)cc2C(N)=O)cc1	.	.	.	/	.	/
O=C1/C(=C/c2ccc(O)c([N+](=O)[O-])c2)SC(=S)N1Cc1ccccc1	.	.	.	.	.	.
COc1ccc(CCCNC(=O)C2(C)Cc3c(-c4ccc(NC(C)=O)cc4)ccnc3O2)cc1 (stereo unspecified)	.	.	/	/	/	/
Cc1ccc(N2C(=O)c3cccc4cccc(c34)C2=O)cc1	.	.	.	.	.	.
CCC(=O)N1CCC1(C)C(=O)Nc1ccc(F)cc1 (stereo unspecified)	.	.	/	/	/	/
O=C(N/N=C/c1ccc(Cl)cc1Cl)c1ccc2nc[nH]c2c1	.	.	.	8.8	.	.
O=C(Nc1ccccc1N1CCOCC1)c1cccnc1Cl	.	.	.	47	.	.
COC(=O)C1=C(C)N(c2ccc(OC)cc2)C(C)=C(C(=O)OC)C1c1ccc(OC)cc1	.	.	/	38	/	.
Cc1ccccc1-c1ccc2c(c1)[C@@H]1C[C@H](N(C)S(=O)(=O)c3ccc(Cl)cc3)[C@H]([C@H](C)O)CN1CC2	.	/	/	/	/	/
SMILES	MsrA inhibitor	bovine MsrA act	PKA-R2B act	IMP-1 inhibitor	PKA-R1A activ	VIM-2 inhibitor
CCOC(=O)c1c(C)nc2c(c1-c1ccccc1)C(=O)c1ccccc1-2	.	.	.	.	20	.
COc1ccc(N(C(=O)c2ccco2)C(C(=O)NC2CCCC2)c2ccco2)cc1OC (stereo unspecified)	.	.	.	.	.	.
Cc1ccc2nc3c(cc(C(=O)NCCN4CCOCC4)c(=N)n3CCCN3CCOCC3)c(=O)n2c1	/	.	.	.	.	8.9
Cc1ccc(-c2nc(=S)c3c(n2Cc2ccco2)CC(C)(C)OC3)cc1	/	.	.	.	.	.
O=C(c1ccncc1)N1CCN(S(=O)(=O)c2cccc(Cl)c2)CC1	.	.	.	/	.	/
CCn1c2ccc(C)cc2c2nnc(SCCN3CCOCC3)nc21	.	.	.	.	.	11
O=C(CC(C(=O)O)c1cccc(Cl)c1)c1ccccc1 (stereo unspecified)	.	.	.	.	.	11
Cc1c(N2C(=O)/C(=C/c3ccccc3)SC2=S)c(=O)n(-c2ccccc2)n1C	4.5	.	.	.	.	.
CC(C)[C@H](NC(=O)c1ccc(Cl)cc1)C(=O)Nc1cccc(S(=O)(=O)N2CCOCC2)c1	.	.	.	/	.	/
COc1ccc(N2C(=O)[C@@H]3[C@H](C2=O)[C@H]2c4ccccc4C=CN2[C@@H]3C(=O)Nc2ccccc2)cc1	.	.	.	42	.	.
CCCCNC(=O)CCSc1nc2nc(C)cc(C)n2n1	/	8.0	.	.	.	.
O=c1nc(-c2ccccc2)c2cc(Br)ccc2[nH]1	.	.	.	.	.	.
CCOC(=O)C1=C(COC(=O)CNS(=O)(=O)c2c(F)cc(F)cc2Br)NC(=O)NC1C (stereo unspecified)	.	.	.	/	.	/
O=C(COc1cc2oc(=O)c3c(c2cc1Cl)CCC3)N1C[C@H]2C[C@@H](C1)c1cccc(=O)n1C2	.	.	.	.	.	11.4
Cc1ccc2c(CN3CCN(Cc4ccccc4)CC3)cc(=O)oc2c1C	.	.	.	.	.	9.9
COc1ccc(/C=N/Nc2ccc([N+](=O)[O-])cc2)cc1Cn1cc([N+](=O)[O-])cn1	.	.	.	4.6	.	.
COC(=O)c1cc(C)sc1NC(=O)c1ccco1	.	.	.	.	.	8.1
CN(c1ncc(C(F)(F)F)cc1Cl)N1C(=O)c2cccc([N+](=O)[O-])c2C1=O	.	.	.	37	.	.
CCN(c1ccccc1)S(=O)(=O)c1c[nH]c2ccc([N+](=O)[O-])cc12	.	.	.	.	.	.
COc1ccccc1Nc1c2c(nc3ccccc13)CCC2	.	.	.	.	.	9.4
C=CCc1c(C)nc(SC)nc1Nc1ccc(C(C)=O)cc1	.	.	.	.	.	8.1
CC(N=C1NS(=O)(=O)c2ccccc21)C(=O)NCc1ccc(F)cc1 (stereo unspecified)	.	.	.	/	.	/
CC(NC(=O)Nc1ccc(F)cc1F)c1ccc2c(c1)OCO2 (stereo unspecified)	.	.	.	.	.	.
Cc1cc(NN)nc(NS(=O)(=O)c2ccccc2)n1	.	.	/	.	/	.
COc1ccc(-c2cc(C(F)(F)F)n3ncc(C(=O)NCc4ccco4)c3n2)cc1	.	.	.	.	.	8.2
COc1ccc(CCC(=O)OCC(=O)NC(=O)c2ccc(Cl)cc2)cc1	.	.	.	/	.	/
C(=N\Nc1nncc2ccccc12)/c1ccccn1	.	.	.	6.5	.	.
O=S(=O)(NCC1CN(S(=O)(=O)c2c(F)cccc2F)C1)c1ccc2c(c1)OCCO2	.	.	.	/	.	/
Nc1cn(C2OC(CO)C(O)C2O)c(=O)[nH]c1=O (stereo unspecified)	.	.	.	6.3	.	.
Cc1ccc(O)c(Nc2c3ccccc3nc3ccccc23)c1	.	.	.	.	.	9.2

Screens from PubChem.
